Measured values gathered from unrelated publications.
Compare with care: the assays were run in different laboratories.
Matrix: Caco-2

tested at	time	quantity	result	SMILES
–	–	Papp	0.54 ×10⁻⁶ cm/s	O=S1(=O)OC(c2ccc(O)cc2)(c2ccc(O)cc2)c2ccccc21
–	–	Papp	4.76 ×10⁻⁶ cm/s	O=C(Nc1ccc(OC(F)(F)F)cc1)N[C@H]1CC[C@H](Oc2ccc(C(=O)O)cc2)CC1
20 µM	2 h	Papp	18 ×10⁻⁶ cm/s	CNC(=O)c1ccccc1Nc1cc(Nc2ccc(N3CCOCC3)cc2OC)ncc1C(F)(F)F
100 µg/mL	2 h	Papp B→A	8.96 ×10⁻⁶ cm/s	COc1ccc(CCC(=O)c2c(O)cc(O[C@@H]3O[C@H](CO)[C@@H](O)[C@H](O)[C@H]3O[C@@H]3O[C@@H](C)[C@H](O)[C@@H](O)[C@H]3O)cc2O)cc1O
10 µM	–	Papp	14.8 ×10⁻⁶ cm/s	Cc1cc(-c2ccnc3[nH]cc(F)c23)cc(F)c1[C@@]1(O)[C@H](C)CN(C2CCS(=O)(=O)CC2)C[C@@H]1C
10 µM	2 h	Papp	8.1 ×10⁻⁶ cm/s	O=C1CCC(N2Cc3cc(C4CCN(Cc5ccccc5)CC4)ccc3C2=O)C(=O)N1 (stereo not shown)
100 µg/mL	2 h	Papp B→A	35.1 ×10⁻⁶ cm/s	COc1ccc(-c2cc(=O)c3c(O)cc(O[C@@H]4O[C@H](CO[C@@H]5O[C@@H](C)[C@H](O)[C@@H](O)[C@H]5O)[C@@H](O)[C@H](O)[C@H]4O)cc3o2)cc1O
1 µM	–	Papp B→A	20.7 ×10⁻⁶ cm/s	Cc1cc(C)c(CNC(=O)c2cc(Cl)c3c(c2C)O[C@@](C)([C@H]2CC[C@H](N(C)C)CC2)O3)c(=O)[nH]1
100 µg/mL	2 h	Papp B→A	2.76 ×10⁻⁶ cm/s	O=c1cc(-c2ccccc2)oc2cc(O)c(O)c(O)c12
10 µM	–	Papp	5.2 ×10⁻⁶ cm/s	Cc1cc(-c2ccnc3[nH]cc(F)c23)cc(F)c1[C@@]1(O)[C@H](C)CN(C(=O)CN)C[C@@H]1C
